Measurements published in ChEMBL document CHEMBL1765057, “Pyrazolo[4,3-d]pyrimidine bioisostere of roscovitine: evaluation of a novel selective inhibitor of cyclin-dependent kinases with antiproliferative activity” (J Med Chem, 2011).
The source made the active and inactive calls. No cut-off for these calls is given here.

Legend:
[1] = target: Cyclin-dependent kinase 7/ cyclin H (Homo sapiens) (UniProt P51946+P50613); test: Inhibition of human recombinant CDK7/cyclin H/MAT1 at 10 uM; type: protein-complex assay
MCF7 = test: Cell cycle arrest in human MCF7 cells assessed as accumulation at G2/M phase after 24 hrs using propidium iodide and BrdU staining by flow cytometry; type: functional, cell-based
In short: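 Subconfluent MCF-7 cells were treated for 24 h at a range of concentrations. They were pulse-labelled with 10 μM BrdU for 30 min at 37 °C, then trypsinized and fixed in ice-cold 70% ethanol. DNA was denatured in 2 M HCl and neutralized with borate. Cells were stained with fluorescein anti-BrdU and with propidium iodide plus RNase A, then analysed by flow cytometry at 488 nm.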

RPMI-8226 [2] = test: Cell cycle arrest in human RPMI8226 cells assessed as accumulation at G1 phase after 24 hrs using propidium iodide and BrdU staining by flow cytometry; type: functional, cell-based
In short: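 Subconfluent cells treated 24 h at varying concentrations, pulsed with 10 μM BrdU for 30 min at 37 °C, then trypsinized, fixed in ice-cold 70% ethanol and DNA denatured in 2 M HCl. After staining with fluorescein anti-BrdU (1:50), propidium iodide (0.1 mg/mL) and RNase A (0.5 mg/mL), cells were read by flow cytometry with a 488 nm laser.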

[3] = target: Cellular tumor antigen p53 (Homo sapiens) (UniProt P04637); test: Induction of p53-dependent transcriptional activity in human MCF7 cells assessed as increase of p21 WAF1 level at 10 uM after 24 hrs by immunofluorescence assay; type: cell-based; settings: in the assay text read “by immunoblotting analysis” for “by immunofluorescence assay”
In short: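 MCF-7 cells were exposed 24 h to 10 μM. Total lysates were made in Laemmli buffer, run on SDS-PAGE and blotted to nitrocellulose, then probed with antibodies to p53, p21WAF1 and Mdm-2, with peroxidase secondary and ECL detection.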

G-361 = test: Cytotoxicity against human G361 cells after 72 hrs by fluoroskan ascent microplate reader analysis; type: functional, cell-based; settings: G-361, 72 h
In short: (§1)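 Cells were grown in DMEM with 10% FCS and 4 mM glutamine at 37 °C under CO2, then plated at densities suited to each line. Compounds were added as 3-fold dilutions in triplicate for 72 h.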

A-431 = test: Cytotoxicity against human A431 cells after 72 hrs by fluoroskan ascent microplate reader analysis; type: functional, cell-based; settings: A-431, 72 h; in short: as §1
CCRF-CEM = test: Cytotoxicity against human CEM cells after 72 hrs by fluoroskan ascent microplate reader analysis; type: functional, cell-based; in short: as §1
HCT-116 = test: Cytotoxicity against human HCT116 cells after 72 hrs by fluoroskan ascent microplate reader analysis; type: functional, cell-based; settings: HCT-116, 72 h; in short: as §1
U2OS = test: Reduction of homologous recombination in human DR-U2OS-GFP cells expressing I-SceI nuclease at 5 uM after 56 hrs […] relative to control; type: functional
[4] = target: Cellular tumor antigen p53 (Homo sapiens) (UniProt P04637); test: Induction of p53-dependent transcriptional activity in human ARN8 cells assessed as beta-galactosidase activity at 10 to 20 uM after 24 hrs by immunofluorescence assay; type: cell-based
In short: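 ARN8 melanoma cells stably carrying the p53-responsive pRGCΔfoslacZ reporter were exposed to inhibitors for 24 h, permeabilized with 0.3% Triton X-100 for 15 min, and given MUG substrate (final 80 μM). Fluorescence was read at 355/460 nm after 1 h. Data are mean ± SD of three independent experiments.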

[5] = target: Cyclin-dependent kinase 1/cyclin B1 (Homo sapiens) (UniProt P06493+P14635); settings: at 10 µM
RPMI-8226 [6] = test: Cell cycle arrest in human RPMI8226 cells assessed as accumulation at G2/M phase after 24 hrs using propidium iodide and BrdU staining by flow cytometry; type: functional, cell-based
In short: (§2)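 Asynchronously growing RPMI-8226 multiple myeloma cells were exposed for 24 h. Cells were double-stained with propidium iodide and BrdU and analysed by flow cytometry for G1, S, G2/M and BrdU-positive fractions. The subG1 population was taken as indicative of apoptosis.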

[7] = target: T1, Retinoblastoma-associated protein (Homo sapiens) (UniProt P06400); test: Inhibition of retinoblastoma protein in human MCF7 cells assessed as reduction of cyclin D1 level at 2.5 to 40 uM after 24 hrs by immunoblotting; type: cell-based
T1 sequence (whole entry): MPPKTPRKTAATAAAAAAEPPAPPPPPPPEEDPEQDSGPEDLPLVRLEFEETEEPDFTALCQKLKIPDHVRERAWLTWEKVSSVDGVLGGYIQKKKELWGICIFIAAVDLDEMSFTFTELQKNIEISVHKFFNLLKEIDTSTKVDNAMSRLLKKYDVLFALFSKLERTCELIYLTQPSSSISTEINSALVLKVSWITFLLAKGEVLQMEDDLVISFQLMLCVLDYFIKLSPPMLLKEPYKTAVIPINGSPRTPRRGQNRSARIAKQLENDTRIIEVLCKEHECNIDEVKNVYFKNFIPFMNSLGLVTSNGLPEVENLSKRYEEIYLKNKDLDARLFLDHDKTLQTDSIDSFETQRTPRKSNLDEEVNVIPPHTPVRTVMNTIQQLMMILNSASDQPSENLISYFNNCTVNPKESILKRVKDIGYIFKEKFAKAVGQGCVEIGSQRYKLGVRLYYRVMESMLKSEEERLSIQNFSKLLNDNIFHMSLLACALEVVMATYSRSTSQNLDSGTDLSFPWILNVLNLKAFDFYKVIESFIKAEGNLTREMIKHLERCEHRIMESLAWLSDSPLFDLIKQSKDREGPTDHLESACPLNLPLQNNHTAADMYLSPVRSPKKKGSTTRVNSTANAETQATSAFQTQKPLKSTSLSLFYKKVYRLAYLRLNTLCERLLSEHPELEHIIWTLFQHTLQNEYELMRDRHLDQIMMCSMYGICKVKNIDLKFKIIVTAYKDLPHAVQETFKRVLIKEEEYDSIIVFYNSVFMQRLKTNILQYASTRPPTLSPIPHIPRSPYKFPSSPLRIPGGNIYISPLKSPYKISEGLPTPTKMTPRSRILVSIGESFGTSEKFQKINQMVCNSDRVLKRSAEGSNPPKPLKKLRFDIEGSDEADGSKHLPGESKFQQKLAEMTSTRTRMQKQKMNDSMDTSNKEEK
In short: (§3)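 Asynchronous, exponentially growing MCF-7 cells were exposed 24 h to a range of concentrations. Total lysates were made in Laemmli buffer, run on SDS-PAGE and blotted to nitrocellulose. Membranes were probed overnight at 4 °C with specific or phosphospecific antibodies (pRb S249/T252, S780, S795, S807/811), with tubulin as loading control and ECL detection.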

[8] = target: T1, Retinoblastoma-associated protein (Homo sapiens); test: Inhibition of retinoblastoma protein in human MCF7 cells assessed as reduction of cyclin A level at 2.5 to 40 uM after 24 hrs by immunoblotting; type: cell-based; in short: as §3
HT-29 = test: Cytotoxicity against human HT-29 cells after 72 hrs by fluoroskan ascent microplate reader analysis; type: functional, cell-based; settings: HT-29, 72 h; in short: as §1
RPMI-8226 [9] = test: Cell cycle arrest in human RPMI8226 cells assessed as decrease in S phase cell population after 24 hrs using propidium iodide and BrdU staining by flow cytometry; type: functional, cell-based; in short: as §2
HeLa = test: Cytotoxicity against human HeLa cells after 72 hrs by fluoroskan ascent microplate reader analysis; type: functional, cell-based; in short: as §1
[10] = target: MAP kinase-activated protein kinase 5 (Homo sapiens) (UniProt Q8IW41); test: Inhibition of human recombinant PRAK at 10 uM
MAP kinase-activated protein kinase 5 (Homo sapiens), sequence (Q8IW41 whole entry): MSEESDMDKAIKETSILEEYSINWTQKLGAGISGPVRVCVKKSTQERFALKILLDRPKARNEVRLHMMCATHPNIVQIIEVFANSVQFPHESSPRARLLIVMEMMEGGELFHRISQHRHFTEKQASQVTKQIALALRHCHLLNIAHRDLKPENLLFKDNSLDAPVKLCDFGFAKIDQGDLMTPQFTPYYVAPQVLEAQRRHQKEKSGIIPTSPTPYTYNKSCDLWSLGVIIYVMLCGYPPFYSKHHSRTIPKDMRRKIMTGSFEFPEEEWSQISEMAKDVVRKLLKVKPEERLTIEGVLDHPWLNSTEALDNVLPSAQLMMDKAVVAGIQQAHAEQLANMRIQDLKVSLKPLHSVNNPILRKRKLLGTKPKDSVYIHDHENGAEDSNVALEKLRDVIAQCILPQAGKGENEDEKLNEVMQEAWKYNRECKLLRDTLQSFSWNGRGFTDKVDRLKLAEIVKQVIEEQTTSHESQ

Cellular tumor antigen p53 (Homo sapiens), sequence (P04637 whole entry, looked up): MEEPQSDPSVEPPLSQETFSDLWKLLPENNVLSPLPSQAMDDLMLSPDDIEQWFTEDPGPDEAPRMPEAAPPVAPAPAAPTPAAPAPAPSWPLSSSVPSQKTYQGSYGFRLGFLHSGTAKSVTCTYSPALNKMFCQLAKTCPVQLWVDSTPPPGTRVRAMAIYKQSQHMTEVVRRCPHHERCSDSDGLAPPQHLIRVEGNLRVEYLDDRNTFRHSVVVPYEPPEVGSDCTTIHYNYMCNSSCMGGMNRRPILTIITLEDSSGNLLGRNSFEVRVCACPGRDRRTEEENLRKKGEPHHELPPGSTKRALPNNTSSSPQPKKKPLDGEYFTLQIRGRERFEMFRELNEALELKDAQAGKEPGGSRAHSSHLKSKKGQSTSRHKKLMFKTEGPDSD
Cyclin-dependent kinase 1/cyclin B1 (Homo sapiens), sequence (P06493 whole entry, looked up): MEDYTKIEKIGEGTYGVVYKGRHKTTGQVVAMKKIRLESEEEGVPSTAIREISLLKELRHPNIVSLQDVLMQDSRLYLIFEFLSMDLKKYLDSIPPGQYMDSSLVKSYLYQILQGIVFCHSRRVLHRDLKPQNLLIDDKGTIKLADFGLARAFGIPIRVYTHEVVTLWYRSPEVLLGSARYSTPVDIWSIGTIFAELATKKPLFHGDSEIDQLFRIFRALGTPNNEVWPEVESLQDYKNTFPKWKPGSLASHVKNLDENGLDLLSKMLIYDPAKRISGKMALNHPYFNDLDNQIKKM
Cyclin-dependent kinase 1/cyclin B1 (Homo sapiens), sequence (P14635 whole entry, looked up): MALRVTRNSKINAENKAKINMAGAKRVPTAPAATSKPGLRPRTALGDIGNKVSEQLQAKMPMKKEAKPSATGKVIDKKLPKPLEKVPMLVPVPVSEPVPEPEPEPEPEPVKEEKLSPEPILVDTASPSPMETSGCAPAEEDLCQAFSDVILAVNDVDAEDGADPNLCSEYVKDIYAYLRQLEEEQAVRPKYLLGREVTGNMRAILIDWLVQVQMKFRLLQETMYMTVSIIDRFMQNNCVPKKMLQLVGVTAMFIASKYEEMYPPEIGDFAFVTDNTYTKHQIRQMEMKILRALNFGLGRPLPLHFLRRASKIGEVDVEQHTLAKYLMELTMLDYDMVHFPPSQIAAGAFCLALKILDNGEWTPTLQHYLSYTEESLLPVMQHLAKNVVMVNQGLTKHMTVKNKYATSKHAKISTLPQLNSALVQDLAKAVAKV

inhibition [1]: 96% | Activity [3]: Active | Activity [4]: Active | inhibition [5]: 84% | inhibition [7]: Active | inhibition [8]: inactive | inhibition [10]: 30%
Structure (SMILES): CC[C@H](CO)Nc1nc(NCc2ccccc2)c2[nH]nc(C(C)C)c2n1
Activity (MCF7): Active | Activity (RPMI-8226 [2]): Active | IC50 (G-361): 4.8 µM | IC50 (A-431): 7.7 µM | IC50 (CCRF-CEM): 3.8 µM | IC50 (HCT-116): 11 µM | inhibition at 5 µM (U2OS): 66% | Activity (RPMI-8226 [6]): Active | IC50 (HT-29): 6.6 µM | Activity (RPMI-8226 [9]): Active | IC50 (HeLa): 6.9 µM
